Assays:
[1] = organism: Bos taurus; assay: Tested in vitro at 30 uM for its ability to inhibit the human recombinant IL-1-beta-induced breakdown of bovine cartilage in a cartilage organ culture assay; type: functional; conditions: Cartilage tissue
Outline: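 Cartilage organ culture screen at a single 30 µM concentration. Bovine nasal septum explants in DMEM/5% FCS with rh IL-1β 500 ng/mL, 40 h, 37 °C, 95% air/5% CO2. Proteoglycan breakdown read as GAG release by dimethylmethylene blue; 35SO4 uptake over a further 2 h used for viability. Eight replicates; percent inhibition.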

[2] = biological target: Stromelysin-1 (Homo sapiens) (UniProt P08254); assay: Tested for inhibition of stromelysin using [3H]transferrin, following pre-incubation with prostromelysin for 0 hr prior to activation by plasmin; conditions: concentration not given here
[3] = biological target: Stromelysin-1 (Homo sapiens) (UniProt P08254); assay: Tested for inhibition of stromelysin using [3H]transferrin, following pre-incubation with prostromelysin for 3 hr prior to activation by plasmin; conditions: concentration not given here
[4] = organism: Bos taurus; assay: In vitro inhibition of human recombinant IL-1-beta-induced breakdown of bovine cartilage in a cartilage organ culture assay; type: functional
Outline: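 Bovine nasal septum cartilage discs (1 mm × 8 mm, cut in eighths) cultured in DMEM + 5% FCS with antibiotics, ± rh IL-1β 500 ng/mL ± drug (DMSO ≤1%) for 40 h at 37 °C. Released GAG measured by 1,9-dimethylmethylene blue against chondroitin sulfate standard, µg/mg wet weight. Eight replicates per group; dose response gives IC50 (µM).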

Sequence of Stromelysin-1 (Homo sapiens) (P08254 whole entry, looked up): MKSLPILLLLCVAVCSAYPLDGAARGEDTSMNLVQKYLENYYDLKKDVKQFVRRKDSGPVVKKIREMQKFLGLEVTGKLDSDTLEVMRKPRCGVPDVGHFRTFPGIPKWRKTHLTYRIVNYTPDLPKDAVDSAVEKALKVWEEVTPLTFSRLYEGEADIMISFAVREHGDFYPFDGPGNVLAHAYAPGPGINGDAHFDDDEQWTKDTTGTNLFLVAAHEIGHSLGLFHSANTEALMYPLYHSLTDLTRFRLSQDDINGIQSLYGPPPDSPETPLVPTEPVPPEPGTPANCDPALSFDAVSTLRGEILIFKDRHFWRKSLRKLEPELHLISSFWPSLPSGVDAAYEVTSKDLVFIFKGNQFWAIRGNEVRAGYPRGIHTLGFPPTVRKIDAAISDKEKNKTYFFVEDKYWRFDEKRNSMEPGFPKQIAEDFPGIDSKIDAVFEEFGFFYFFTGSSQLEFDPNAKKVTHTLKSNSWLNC

| IC50 [4] [µM] | Structure (SMILES) | inhibition [1] [%] | other results |
| --- | --- | --- | --- |
|  | O=c1c2cccnc2sn1-c1cccc([N+](=O)[O-])c1 | 37 |  |
|  | COc1ccc(-n2sc3ncccc3c2=O)c(OC)c1 |  | inhibition [2]: 45%; inhibition [3]: 65% |
| > 30 | O=C1CCN(c2ccccc2)N1 [PHENIDONE] |  |  |
|  | COc1ccc(-n2sc3c(OC)nccc3c2=O)cc1 | 20 |  |
|  | Nc1cccc(-n2sc3ncccc3c2=O)c1 | 34 |  |
|  | N#Cc1ccc(-n2sc3ncccc3c2=O)cc1 | 40 |  |
|  | COc1ccc(OC)c(-n2sc3ncccc3c2=O)c1 |  | inhibition [2]: 51%; inhibition [3]: 68% |
|  | COc1ccc(-n2sc3c(OC)nc(OC)nc3c2=O)cc1 | 50 |  |
|  | O=c1c2cccnc2sn1-c1ccccc1Cl | 0 |  |
|  | O=c1c2ccnc(Cl)c2sn1-c1ccccc1 | 38 |  |
|  | CS(=O)(=O)Nc1ccc(-n2sc3ncccc3c2=O)cc1 | 28 |  |
|  | O=c1c2cccnc2sn1-c1ccc(C(F)(F)F)cc1 | 17 |  |
|  | COc1nc(OC)c2sn(-c3ccccc3)c(=O)c2n1 | 40 |  |
|  | COC(=O)c1cccc(-n2sc3ncccc3c2=O)c1 | 35 |  |
| 25 | COC(=O)c1ccccc1-n1sc2ncccc2c1=O |  |  |
|  | COc1ccc(-n2sc3c(O)nc(O)nc3c2=O)cc1 | 49 |  |
|  | COc1cccc(OC)c1-n1sc2ncccc2c1=O | 40 |  |
|  | COc1nc(OC)c2sn(-c3ccc(C(F)(F)F)cc3)c(=O)c2n1 | 39 |  |
|  | COc1cc2c(=O)n(-c3ccccc3)sc2c(OC)n1 | 39 |  |
|  | O=c1c2cccnc2sn1-c1ccccn1 | 23 |  |
| > 30 | COc1ccc2c(c1)c(CC(=O)O)c(C)n2C(=O)c1ccc(Cl)cc1 [INDOMETHACIN] |  |  |
| > 30 | COc1ccc2cc([C@H](C)C(=O)O)ccc2c1 [NAPROXEN] |  |  |
| > 30 | CN(C)[C@@H]1C(O)=C(C(N)=O)C(=O)[C@@]2(O)C(O)=C3C(=O)c4c(O)cccc4[C@@](C)(O)[C@H]3C[C@@H]12 [TETRACYCLINE] |  |  |
| 8.5 | O=c1c2cccnc2sn1-c1ccc(Cl)cc1 |  |  |
| 12 | O=c1c2cccnc2sn1-c1ccc(F)cc1 |  |  |
| 8 | COC(=O)c1cccc(OC)c1-n1sc2ncccc2c1=O |  |  |

Source: ChEMBL document CHEMBL1127463, “Heteroaryl-fused 2-phenylisothiazolone inhibitors of cartilage breakdown” (J Med Chem, 1994)
